The nature of data set [1]: (§1) Half life in human liver microsomes at 2 uM after 60 mins in presence of NADPH by LC-MS/MS method. The format is ADME, microsome. The settings on record: liver microsomes.
Data set [2] relates to Rattus norvegicus. Put plainly: Toxicity in Sprague-Dawley rat at 60 to 1000 mg/kg, po administered as single dose assessed as changes in food consumption measured during 2 weeks post administration. The format is organism-based. Particulars: in vivo, 336 h. The method in brief: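 Rats, 30 in total, randomised into three groups. Each received a single oral dose of 60, 250 or 1000 mg/kg on day 1. Poisoning symptoms, mortality, behaviour, water and food consumption and body weight monitored immediately and over 2 weeks.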

In data set [3] the test system is Staphylococcus aureus. The data set is described as follows: In vivo anti-virulence activity against methicillin-resistant Staphylococcus aureus NF65Y infected in BALB/c mouse model assessed as reduction in bacterial load in heart at 0.1 mg bid for 3.5 days administered intraperitoneally 6 hrs post infection by serial dilution method relative to linezolid. The format is functional, organism-based. The method in brief:
(§2)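 Mice infected retro-orbitally with S. aureus NF65Y (3.5 × 10^8 CFU) or XN108 (2.1 × 10^8 CFU). Test compound given i.p. b.i.d. starting 6 h post-infection. […] Log10 CFU per kidney and heart counted. Two-tailed Mann−Whitney test.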

For data set [4], the target named is T1, 4,4'-diapophytoene desaturase (4,4'-diaponeurosporene-forming) (Staphylococcus aureus (strain Mu50 / ATCC 700699)) (UniProt Q99R76).
T1 sequence (whole entry): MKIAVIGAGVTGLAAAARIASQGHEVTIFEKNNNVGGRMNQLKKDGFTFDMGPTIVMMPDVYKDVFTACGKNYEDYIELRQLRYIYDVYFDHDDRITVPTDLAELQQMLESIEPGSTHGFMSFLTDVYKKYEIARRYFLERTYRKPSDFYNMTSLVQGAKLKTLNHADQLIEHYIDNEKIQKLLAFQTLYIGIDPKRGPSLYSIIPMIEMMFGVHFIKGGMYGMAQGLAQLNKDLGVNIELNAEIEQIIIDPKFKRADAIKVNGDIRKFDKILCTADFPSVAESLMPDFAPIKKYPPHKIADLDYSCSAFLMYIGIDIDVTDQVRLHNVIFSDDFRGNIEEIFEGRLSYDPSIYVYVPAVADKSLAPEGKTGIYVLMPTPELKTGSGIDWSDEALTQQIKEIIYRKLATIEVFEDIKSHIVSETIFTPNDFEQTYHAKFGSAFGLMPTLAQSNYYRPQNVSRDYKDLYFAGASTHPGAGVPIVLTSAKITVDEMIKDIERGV
Particulars: Staphylococcus aureus subsp. aureus Mu50; 1 uM.

The subject of data set [5] is Staphylococcus aureus. The data set is described as follows: In vivo anti-virulence activity against methicillin-resistant Staphylococcus aureus NF65Y infected in BALB/c mouse model assessed as reduction in bacterial load in kidney at 0.1 mg bid for 3.5 days administered intraperitoneally 6 hrs post infection by serial dilution method relative to linezolid. Type of data set: functional, organism-based. The method in brief: as §2

Data set [6] in a line: Half life in Sprague-Dawley rat at 10 mg/kg, ip administered as single dose by LC-MS/MS analysis. Particulars: in vivo. The format is ADME, organism-based.
The nature of data set [7]: Cmax in mouse at 10 mg/kg, po administered as single dose by LC-MS/MS analysis. The format is ADME, organism-based. More on the design: dose 10 mg/kg, route oral. The settings on record: in vivo.
Data set [8] relates to Staphylococcus aureus. The data set is described as follows: In vivo anti-virulence activity against Staphylococcus aureus Newman infected in BALB/c mouse model assessed as reduction in bacterial load in heart at 0.4 mg bid for 3.5 days administered orally 6 hrs post infection by serial dilution method relative to control. Type of data set: functional, organism-based. The method in brief: (§3)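 Mice got 3.1 × 10^7 CFU S. aureus Newman by retro-orbital injection. Oral compound was given b.i.d. for 3.5 d, starting 6 h after infection. […] Log10 CFU was counted per kidney and per heart.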

Data set [9] addresses Cytochrome P450 2C9 (Homo sapiens, UniProt P11712). The data set is described as follows: Inhibition of CYP2C9 in human liver microsomes using diclofenac as substrate upto 10 uM after 10 mins in presence of NADPH by LC-MS/MS analysis. The format is ADME. (Liver microsomes are a subcellular fraction often used to study metabolism.)
Data set [10] can be described thus: Inhibition of CrtN in methicillin-resistant Staphylococcus aureus NF65Y assessed as reduction in staphyloxanthin levels after 48 hrs by spectrophotometric method-based pigment inhibition assay.
Data set [11] deals with Staphylococcus aureus. The data set is described as follows: In vivo anti-virulence activity against Staphylococcus aureus Newman infected in BALB/c mouse model assessed as reduction in bacterial load in heart at 0.2 mg bid for 3.5 days administered orally 6 hrs post infection by serial dilution method relative to vancomycin. The format is functional. Set-up: scale not given: the % may be the effect or the level left. The gist of the method: as §3

Data set [12] is described as follows: Tmax in mouse at 10 mg/kg, po administered as single dose by LC-MS/MS analysis. Type of data set: ADME, organism-based. Particulars: in vivo.
The nature of data set [13]: AUC (0 to 24 hrs) in Sprague-Dawley rat at 10 mg/kg, ip administered as single dose by LC-MS/MS analysis. The format is ADME, organism-based. More on the design: dose 10 mg/kg, time < 24 hr, route intraperitoneal. Particulars: in vivo.
Data set [14] addresses T2, 4,4'-diapophytoene desaturase (4,4'-diaponeurosporene-forming) (Staphylococcus aureus (strain MW2)) (UniProt Q8NUQ6).
T2 sequence (whole entry): T1 sequence (whole entry) with R500Q
The settings on record: Staphylococcus aureus subsp. aureus MW2; USA400; 1 uM.

For data set [15], the system named is Staphylococcus aureus. Put plainly: In vivo anti-virulence activity against methicillin-resistant Staphylococcus aureus LRSA202 infected in BALB/c mouse model assessed as reduction in bacterial load in kidney at 0.1 mg bid for 3.5 days administered intraperitoneally 6 hrs post infection by serial dilution method relative to control. Type of data set: functional, organism-based. The method in brief: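 Mice were infected by retro-orbital injection with LRSA56 (5.0 × 10^7 CFU) or LRSA202 (7.0 × 10^7 CFU). Compound was given intraperitoneally 6 h after infection. […] Log10 CFU was counted in kidneys and hearts, with groups compared by two-tailed Mann-Whitney test.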

Data set [16] can be described thus: Oral bioavailability in Sprague-Dawley rat at 10 mg/kg administered as single dose by LC-MS/MS analysis. The format is ADME, organism-based. Particulars: in vivo.
The test system of data set [17] is Liver. Described as §1. Type of data set: ADME, microsome. The settings on record: microsomes, 1 h, 2 µM.
Data set [18] is described as follows: AUC (0 to infinity) in Sprague-Dawley rat at 5 mg/kg, iv administered as single dose by LC-MS/MS analysis. Set-up: dose 5 mg/kg, time infinity, route intravenous. The format is ADME, organism-based. Particulars: in vivo.
The test system of data set [19] is Staphylococcus aureus. The data set is described as follows: In vivo anti-virulence activity against Staphylococcus aureus Newman infected in BALB/c mouse model assessed as reduction in bacterial load in kidney at 0.1 mg bid for 3.5 days administered orally 6 hrs post infection by serial dilution method relative to control. The format is functional. Set-up: scale not given: the % may be the effect or the level left. The gist of the method:
as §3

The structures appear in SMILES notation. Where a chain is given by its changes, count along the chain named. Active and inactive are the calls of the source. The rule behind the calls is not given here.

As usually defined, the half-life is how long it takes for the measured level to halve. Usually Cmax stands for the highest concentration seen after dosing. One may read the IC50 as the concentration needed to halve the response being measured. Usually Tmax stands for the time at which the peak concentration occurs. Usually AUC(0-t) stands for the area under the concentration-time curve up to a stated or last time point. The bioavailability is dose-corrected exposure relative to a reference, in per cent. What is called AUC(0-inf) is total exposure, with the tail of the curve extrapolated.

Sequence of Cytochrome P450 2C9 (P11712 whole entry): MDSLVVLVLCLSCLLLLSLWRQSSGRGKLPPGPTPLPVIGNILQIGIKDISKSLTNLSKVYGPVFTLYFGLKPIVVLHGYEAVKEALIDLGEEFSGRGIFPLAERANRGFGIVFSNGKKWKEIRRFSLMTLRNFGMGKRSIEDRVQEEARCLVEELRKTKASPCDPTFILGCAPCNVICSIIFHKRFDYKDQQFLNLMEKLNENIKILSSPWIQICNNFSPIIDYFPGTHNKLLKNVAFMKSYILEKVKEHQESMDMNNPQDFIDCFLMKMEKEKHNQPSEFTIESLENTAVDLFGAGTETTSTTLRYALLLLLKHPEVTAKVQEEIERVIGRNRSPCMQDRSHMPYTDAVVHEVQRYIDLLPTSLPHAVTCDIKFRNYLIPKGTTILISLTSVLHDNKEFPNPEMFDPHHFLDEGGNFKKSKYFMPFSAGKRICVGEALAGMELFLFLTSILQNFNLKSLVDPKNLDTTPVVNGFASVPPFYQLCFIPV

Take `CN(C/C=C/c1ccc(-c2ccccc2)cc1)Cc1cccc2cc[nH]c12.Cl`: in data set [1], the half-life at 2 µM is 1.56 h.

`CN(C/C=C/c1ccc(-c2ccccc2)cc1)Cc1coc2ccccc12.Cl`: the Activity entry is given as “Non-Toxic” in [2], over 55.3% in data set [11] and 90% in data set [19]. The outcome in data set [3], in [5] and in data set [15] was Active. Besides, the Survival in data set [4] stood at 2.7%; in data set [14], 1%. This compound also had a half-life in [6] of 7.61 h. Also, the Cmax in data set [7] was determined as 801 ng/mL. Moreover, the result in data set [8] was inactive. Besides, the half-inhibitory concentration (IC50) in data set [9] was over 10000 nM; in data set [10], 1 nM. In data set [12], the time to peak (Tmax) amounted to 2 h. The compound also displayed an AUC(0-t) at 24 h in data set [13] of 975 µg·h/mL. Also, the bioavailability in data set [16] was determined as 16.3%. Further, in [17], the t1/2 came out at 0.845 h. The AUC(0-inf) in [18] was 2.86 µg·h/mL.

The record behind these values is ChEMBL document CHEMBL4024779, “Novel Terminal Bipheny-Based Diapophytoene Desaturases (CrtN) Inhibitors as Anti-MRSA/VISR/LRSA Agents with Reduced hERG Activity” (J Med Chem, 2018).
